In assay [1] the test system is A549. The experiment in a line: Antitumor activity against human A549 xenografted SCID mouse model at 10 mg/kg, ip after 5 days. In kind it is functional, organism-based. More on the design: dose 10 mg/kg. In a few lines: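 Male SCID mice were inoculated s.c. on the dorsal side with 1.5 × 10⁷ A549 cells. Day 1 was when tumors reached ≥5 mm; groups of six. Dosing ip at 10 mL/kg every 4 days for six doses. Tumor size and body weight recorded every 4 days. Tumor weight = length × width² × 0.5. T/C = (Tn−T1)/(Cn−C1) × 100% against vehicle.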

The test system of a further assay is KB. The experiment in a line: Cytotoxicity against human KB cells by SRB microtiter plate assay. In kind it is functional, cell-based. A digest of the protocol:
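KB cells grown at 37 °C, 5% CO₂, humidified, in RPMI-1640 with 25 mM HEPES, 2% (w/v) sodium bicarbonate, 10% FBS and 100 µg/mL kanamycin. Compounds were added from DMSO stocks, with final DMSO at or below 1% (v/v). IC₅₀ was interpolated from dose-response data. Each test was run in triplicate, and independent tests were repeated.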

Assay [2] is described as follows: Cytotoxicity against multidrug resistant human KB-Vin cells by SRB microtiter plate assay. In kind it is functional, cell-based. In a few lines:
(§1)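 Cells were cultured at 37 °C, 5% CO₂, in RPMI-1640 with 25 mM HEPES, 2% bicarbonate, 10% FBS and kanamycin. Compounds were added from DMSO stocks, final DMSO ≤1% (v/v). IC₅₀ was interpolated from dose-response data. Each test was run in triplicate in independent experiments.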

Another assay deals with DU-145. Briefly: Cytotoxicity against human DU145 cells by SRB microtiter plate assay. In kind it is functional, cell-based. A digest of the protocol: as §1
In assay [3] the test system is A549. Briefly: Cytotoxicity against human A549 cells by SRB microtiter plate assay. In kind it is functional, cell-based. In a few lines: as §1
In a further assay the test system is ZR-75-1. Briefly: Cytotoxicity against human ZR751cells by SRB microtiter plate assay. Format: functional, cell-based. A digest of the protocol: as §1

Calls of active or inactive are those of the source. The rule behind the calls is not given here. Some results are limits rather than exact numbers.

Turning to `COc1ccc2c(CN3CCC(CO)CC3)cc3cc4c(cc3c2c1)OCO4` [listing 1 of 3 here], in the assay on A549 [1], the result was Active.

Turning to `COc1cc([C@@H]2c3cc4c(cc3[C@@H](O[C@@H]3O[C@@H]5CO[C@@H](C)O[C@H]5[C@H](O)[C@H]3O)[C@H]3COC(=O)[C@H]23)OCO4)cc(OC)c1O` [ETOPOSIDE], the IC50 in the assay with KB (Homo sapiens, KB) was 4800 nM; in assay [2] (Homo sapiens, KBVIN) it was greater than 10000 nM; in the assay on DU-145 (Homo sapiens, DU-145), 2400 nM; in the assay on A549 [3] (Homo sapiens, A549), 1400 nM; with ZR-75-1 (Homo sapiens, ZR-75-1), 3100 nM.

With `COc1ccc2c(CN3CCN(c4ccc(O)cc4)CC3)cc3cc4c(cc3c2c1)OCO4`, the IC50 in the assay with KB (Homo sapiens, KB) came to 130 nM; in assay [2] (Homo sapiens, KBVIN), 340 nM; in the assay on DU-145 (Homo sapiens, DU-145), 150 nM; with A549 [3] (Homo sapiens, A549) it was 220 nM; in the assay on ZR-75-1 (Homo sapiens, ZR-75-1), 180 nM.

Take `O=C(O)[C@@H]1CCCCN1Cc1cc2cc3c(cc2c2cc(OCc4ccccc4)ccc12)OCO3`: the IC50 in the assay on A549 [3] (Homo sapiens, A549) is 3200 nM.

In the assay on A549 [3] (Homo sapiens, A549), `COc1ccc2c(CN3CCCC[C@H]3C(=O)O)cc3cc4c(cc3c2c1)OCO4` came in with an IC50 of 500 nM.

With `COc1ccc2c(CNCCCCCC(=O)O)cc3cc4c(cc3c2c1)OCO4`, the IC50 with KB (Homo sapiens, KB) turned out to be 330 nM; in assay [2] (Homo sapiens, KBVIN), 830 nM; in the assay with DU-145 (Homo sapiens, DU-145), 670 nM; with A549 [3] (Homo sapiens, A549) it was 800 nM; with ZR-75-1 (Homo sapiens, ZR-75-1), 540 nM.

Take `CC[C@H]1CN2CCc3cc(OC)c(OC)cc3[C@@H]2C[C@@H]1C[C@H]1NCCc2cc(OC)c(OC)cc21` [EMETINE]: the IC50 is 40 nM in the assay on KB (Homo sapiens, KB); greater than 2000 nM in assay [2] (Homo sapiens, KBVIN); 60 nM in the assay on DU-145 (Homo sapiens, DU-145); 40 nM in the assay on A549 [3] (Homo sapiens, A549); 100 nM in the assay on ZR-75-1 (Homo sapiens, ZR-75-1).

Regarding `COc1ccc2c(CN3CCC(CO)CC3)cc3cc4c(cc3c2c1)OCO4` [listing 2 of 3 here], the IC50 in the assay with KB (kb) is 70 nM; in assay [2], 40 nM; with DU-145 (Homo sapiens, DU-145), 50 nM; with A549 [3] (a549) it was 70 nM; with ZR-75-1 (Homo sapiens, ZR-75-1) it was 40 nM.

`COc1ccc2c(CN3CCC(C(=O)O)CC3)cc3cc4c(cc3c2c1)OCO4`: the IC50 was determined as 150 nM with KB (Homo sapiens, KB); 380 nM in assay [2] (Homo sapiens, KBVIN); 310 nM in the assay with DU-145 (Homo sapiens, DU-145); 230 nM with A549 [3] (Homo sapiens, A549); 250 nM in the assay with ZR-75-1 (Homo sapiens, ZR-75-1).

In the assay with A549 [3] (Homo sapiens, A549), `O=C(O)C1CCN(Cc2cc3cc4c(cc3c3cc(OCc5ccccc5)ccc23)OCO4)CC1` displayed an IC50 of 2100 nM.

Turning to `COc1ccc2c(CN3CCC[C@H]3CO)cc3cc4c(cc3c2c1)OCO4`, the midpoint of inhibition in the assay on A549 [3] (Homo sapiens, A549), the IC50, lay at 700 nM.

Turning to `COc1cccc2c1C(=O)c1c(O)c3c(c(O)c1C2=O)C[C@@](O)(C(=O)CO)C[C@@H]3O[C@H]1C[C@H](N)[C@H](O)[C@H](C)O1` [DOXORUBICIN], the IC50 in the assay with KB (Homo sapiens, KB) was 180 nM; in assay [2] (Homo sapiens, KBVIN), greater than 4000 nM; with DU-145 (Homo sapiens, DU-145), 130 nM; in the assay on A549 [3] (Homo sapiens, A549), 180 nM; with ZR-75-1 (Homo sapiens, ZR-75-1), 40 nM.

`COc1ccc2c(CN3CCC(CO)CC3)cc3cc4c(cc3c2c1)OCO4` [listing 3 of 3 here]: the IC50 with KB (kb) turned out to be 240 nM; in assay [2], 90 nM; with DU-145 (du-145), 30 nM; in the assay with A549 [3] (Homo sapiens, A549) it was 80 nM; in the assay with ZR-75-1 (zr-75-1), 30 nM.

`COc1ccc2c(CN3CCC[C@@H]3CO)cc3cc4c(cc3c2c1)OCO4` returned an IC50 with A549 [3] (Homo sapiens, A549) of 1100 nM.

With `COc1ccc2c(CNCCCCCCO)cc3cc4c(cc3c2c1)OCO4` [listing 1 of 2 here], the IC50 in the assay with KB (kb) worked out at 250 nM; in assay [2], 350 nM; with DU-145 (du-145), 440 nM; with A549 [3] (Homo sapiens, A549), 200 nM; in the assay on ZR-75-1 (zr-75-1) it was 130 nM.

Regarding `COc1ccc2c(CNCCCCCCCCCCCO)cc3cc4c(cc3c2c1)OCO4`, the IC50 in the assay with A549 [3] (Homo sapiens, A549) came out at 2600 nM.

Take `COc1ccc2c(CN3CCN(CCOCCO)CC3)cc3cc4c(cc3c2c1)OCO4`: the IC50 with A549 [3] (Homo sapiens, A549) is 57100 nM.

As for `COc1ccc2c(CN3CCCC[C@H]3CO)cc3cc4c(cc3c2c1)OCO4` [listing 1 of 2 here], the IC50 with KB (Homo sapiens, KB) was 120 nM; in assay [2] (Homo sapiens, KBVIN) it was 160 nM; in the assay with DU-145 (du-145), 210 nM; with A549 [3] (Homo sapiens, A549), 160 nM; in the assay with ZR-75-1 (Homo sapiens, ZR-75-1) it was 100 nM.

`CC[C@]1(O)C[C@H]2CN(CCc3c([nH]c4ccccc34)[C@@](C(=O)OC)(c3cc4c(cc3OC)N(C=O)[C@H]3[C@@](O)(C(=O)OC)[C@H](OC(C)=O)[C@]5(CC)C=CCN6CC[C@]43[C@@H]65)C2)C1` [VINCRISTINE]: the IC50 in the assay on KB (Homo sapiens, KB) stood at 6 nM; in assay [2] (Homo sapiens, KBVIN), 5300 nM; in the assay with DU-145 (Homo sapiens, DU-145), 85 nM; in the assay with A549 [3] (Homo sapiens, A549) it was 40 nM; in the assay on ZR-75-1 (Homo sapiens, ZR-75-1) it was 40 nM.

With `COc1ccc2c(CN3CCN(c4ccccc4Cl)CC3)cc3cc4c(cc3c2c1)OCO4`, the result with A549 [3] was inactive.

Consider `COc1ccc2c(CN3CCC(CCO)CC3)cc3cc4c(cc3c2c1)OCO4` [listing 1 of 2 here], for which the IC50 came out at 420 nM in the assay with KB (kb); 500 nM in assay [2]; 150 nM with DU-145 (du-145); 150 nM in the assay with A549 [3] (Homo sapiens, A549); 30 nM with ZR-75-1 (zr-75-1).

The compound `COc1ccc2c(CNCCCCCO)cc3cc4c(cc3c2c1)OCO4` showed an IC50 in the assay on A549 [3] (Homo sapiens, A549) of 270 nM.

In the case of `COc1ccc2c(CN3CCN(CCO)CC3)cc3cc4c(cc3c2c1)OCO4`, the IC50 in the assay on KB (Homo sapiens, KB) is 500 nM; in assay [2] (Homo sapiens, KBVIN) it was 510 nM; in the assay on DU-145 (Homo sapiens, DU-145), 250 nM; in the assay on A549 [3] (Homo sapiens, A549), 630 nM; in the assay with ZR-75-1 (Homo sapiens, ZR-75-1), 230 nM.

For `COc1ccc2c(CN3CCC(CCO)CC3)cc3cc4c(cc3c2c1)OCO4` [listing 2 of 2 here], the IC50 in the assay with KB (kb) was found to be 200 nM; in assay [2] it was 200 nM; in the assay on DU-145 (Homo sapiens, DU-145), 100 nM; with A549 [3] (a549), 90 nM; with ZR-75-1 (Homo sapiens, ZR-75-1), 20 nM.

With `COc1ccc2c(CNCCCCCCCCCCC(=O)O)cc3cc4c(cc3c2c1)OCO4`, the IC50 in the assay on A549 [3] (Homo sapiens, A549) is 3200 nM.

In the assay with A549 [3] (Homo sapiens, A549), `COc1ccc2c(CN3CCC[C@H]3C(=O)O)cc3cc4c(cc3c2c1)OCO4` gave an IC50 of 2100 nM.

On to `COc1ccc2c(CNCCCCCCO)cc3cc4c(cc3c2c1)OCO4` [listing 2 of 2 here], for which the IC50 with KB (Homo sapiens, KB) amounted to 230 nM; in assay [2], 160 nM; in the assay on DU-145 (du-145), 70 nM; in the assay with ZR-75-1 (Homo sapiens, ZR-75-1), 80 nM.

In turn, `COc1ccc2c(CNCCCCC(=O)O)cc3cc4c(cc3c2c1)OCO4` came in with an IC50 in the assay with A549 [3] (Homo sapiens, A549) of 1300 nM.

With `COc1ccc2c(CN3CCCC[C@H]3CO)cc3cc4c(cc3c2c1)OCO4` [listing 2 of 2 here], the IC50 in assay [2] worked out at 90 nM; in the assay with DU-145 (du-145), 90 nM; with ZR-75-1 (zr-75-1), 80 nM.

With `OC[C@@H]1CCCCN1Cc1cc2cc3c(cc2c2cc(OCc4ccccc4)ccc12)OCO3`, in the assay with A549 [3] (Homo sapiens, A549), 1300 nM corresponded to half-maximal inhibition (IC50).

Regarding `COc1ccc2c(CN3CCC[C@@H]3C(=O)O)cc3cc4c(cc3c2c1)OCO4`, half-maximal inhibition in the assay with A549 [3] (Homo sapiens, A549) (IC50) required 5200 nM.

For `COc1ccc2c3c(c4cc(OC)c(OC)cc4c2c1)C[C@H]1CCCN1C3` [(-)-ANTOFINE], the IC50 with KB (Homo sapiens, KB) is 13 nM; in assay [2] (Homo sapiens, KBVIN) it was 9 nM; with DU-145 (Homo sapiens, DU-145), 9 nM; in the assay with A549 [3] (Homo sapiens, A549), 8 nM; in the assay on ZR-75-1 (Homo sapiens, ZR-75-1) it was 8 nM.

With `OCC1CCN(Cc2cc3cc4c(cc3c3cc(OCc5ccccc5)ccc23)OCO4)CC1`, 700 nM corresponded to half-maximal inhibition in the assay with A549 [3] (Homo sapiens, A549) (IC50).

With `COc1ccc2c(CN3CCN(c4ccc(Cl)cc4)CC3)cc3cc4c(cc3c2c1)OCO4`, it took 65200 nM to reach half-maximal inhibition in the assay on A549 [3] (Homo sapiens, A549) (IC50).

Values taken from ChEMBL document CHEMBL1145456, “Antitumor agents 253. Design, synthesis, and antitumor evaluation of novel 9-substituted phenanthrene-based tylophorine derivatives as potential anticancer agents” (J Med Chem, 2007).
